Laboratory results published in PMC11926516 (Small Methods, 2024).
Like-named read-outs stand apart in the source and are kept apart here.

Assays:
HUVEC monolayers = type: cell-based, human; details: 0.1 h after MDS stimulation (1 mA/cm^2 for 7 min)
OVX OP rat models [1] = assay: Plasma bone turnover markers PINP and CTX-I by Elisa in OVX rats; type: in vivo, Sprague–Dawley rats; details: n = 5
[2] = post-SCI, cited from earlier work
[3] = test system: major organs (heart, lung, liver, kidney, spleen); type: in vivo, rats
Summary of the method: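 Major organs (heart, lung, liver, kidney, spleen) were taken at the end of the treatment experiment. They were photographed and weighed (n = 3, one-way ANOVA), then paraffin-embedded, serially sectioned and H&E-stained.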

OVX OP rat models [4] = assay: Histology of distal femurs; type: in vivo, Sprague–Dawley rats
Summary of the method: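 Female Sprague–Dawley rats, 12 weeks old, under pentobarbital anaesthesia. Bilateral ovariectomy via dorsal midline incision; sham rats had matching adipose tissue removed. Rats received PBS or PTH by different delivery methods for 4 weeks. Distal femurs were decalcified 3 weeks, paraffin-embedded and serially sectioned. Stains: H&E, Masson, TRAP kit, and IHC for Col1 (1:100), Ocn (1:200) and Ctsk (1:50). Positive cells per bone surface counted, n = 5, one-way ANOVA.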

[5] = stated consistent with own SCI-PTH group

CC(=O)OCOC(=O)CN(CC(=O)OCOC(C)=O)c1ccccc1OCCOc1ccccc1N(CC(=O)OCOC(C)=O)CC(=O)OCOC(C)=O [BAPTA‐AM]
increase in intracellular SFs and disappearance of VE-cadherin fluorescence during the electro-stimulated phase (HUVEC monolayers; inhibitor 20 µM): blocked

C[C@@H](N)[C@H]1CC[C@H](C(=O)Nc2ccncc2)CC1 [Y27632]
increase in intracellular SFs and disappearance of VE-cadherin fluorescence during the electro-stimulated phase (HUVEC monolayers; inhibitor 15 µM): blocked

N.N.N.N.N.N.N.N.N.N.N.N.N.N.[Cl-].[Cl-].[Cl-].[Cl-].[Cl-].[Cl-].[O-2].[O-2].[Ru+3].[Ru+3].[Ru+4] [ruthenium red]
increase in intracellular SFs and disappearance of VE-cadherin fluorescence during the electro-stimulated phase (HUVEC monolayers; inhibitor 20 µM): blocked

Human parathyroid hormone (1–34) [PTH]
bone formation marker PINP (OVX OP rat models [1]; MDS-PTH group compared to OVX group): increased notably
bone resorption marker CTX-I (OVX OP rat models [1]; MDS-PTH group compared to SCI-PTH group): significantly lower
bone formation marker PINP (OVX OP rat models [1]; SCI-PTH group compared to OVX group): increased notably
bone formation marker PINP, difference between delivery methods (OVX OP rat models [1]; SCI-PTH versus MDS-PTH groups): no significant difference
subcutaneous residue [2]: approximately 20%
elimination time [2, 5]: 4 h
time to plasma Cmax [2, 5]: 30 min
histopathological analysis of visceral organs ([3]; MDS-PTH group after one month of PTH treatment, H&E): no structural disruption
appearance or weight of major organs ([3]; MDS-PTH group compared to SCI-PBS and SCI-PTH groups after one month of PTH treatment, n = 3): no significant difference
Ctsk+ and Trap+ osteoclasts per bone surface (OVX OP rat models [4]; MDS-PTH group compared to SCI-PTH group, IHC and Trap staining, n = 5): dramatically fewer
new bone formation (H&E and Masson's staining) (OVX OP rat models [4]; MDS-PTH group compared to SCI-PTH group, OVX rats, 40 µg k^−1g once daily for one month): significantly promoted
Col+ and OCN+ osteoblasts per bone surface (OVX OP rat models [4]; MDS-PTH group compared with OVX group, IHC, n = 5): more
Col+ and OCN+ osteoblasts per bone surface (OVX OP rat models [4]; SCI-PTH group compared with OVX group, IHC, n = 5): more
Col+ and OCN+ osteoblasts per bone surface, difference between delivery methods (OVX OP rat models [4]; SCI-PTH versus MDS-PTH groups, IHC, n = 5): no significant difference
